# Results taken from ChEMBL document CHEMBL4145684 (J Med Chem, 2018).
# Activity calls are given as the source filed them. The calls are words filed in the database; no cut-off is given here.
# Columns and labels:
# MCF7 = assay: Antiproliferative activity against human MCF7 cells assessed as reduction in cell proliferation in RPMI containing 10% FBS incubated for 5 days by Cell-titer-Glo assay; format: functional, cell-based; conditions: MCF7, 120 h
# In short: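 MCF-7 cells, 640/well in RPMI with 10% FBS and 20 mM HEPES, adhered overnight; 10-point 1:5 dilution series (10–0.000005 µM final) for 5 days. CellTiter-Glo luminescence, cell-free medium background subtracted, percent viability vs untreated cells; n ≥ 3.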
# Estrogen receptor [1] = molecular target: T1, Estrogen receptor (Homo sapiens, UniProt P03372); assay: Induction of ERalpha degradation in human MCF7 cells in phenol red free RPMI medium containing 5% charcoal dextran-treated FBS incubated for 4 hrs by SP1 and anti-ER rabbit monocolnal antibody based in-cell Western assay
# T1 sequence (P03372 whole entry): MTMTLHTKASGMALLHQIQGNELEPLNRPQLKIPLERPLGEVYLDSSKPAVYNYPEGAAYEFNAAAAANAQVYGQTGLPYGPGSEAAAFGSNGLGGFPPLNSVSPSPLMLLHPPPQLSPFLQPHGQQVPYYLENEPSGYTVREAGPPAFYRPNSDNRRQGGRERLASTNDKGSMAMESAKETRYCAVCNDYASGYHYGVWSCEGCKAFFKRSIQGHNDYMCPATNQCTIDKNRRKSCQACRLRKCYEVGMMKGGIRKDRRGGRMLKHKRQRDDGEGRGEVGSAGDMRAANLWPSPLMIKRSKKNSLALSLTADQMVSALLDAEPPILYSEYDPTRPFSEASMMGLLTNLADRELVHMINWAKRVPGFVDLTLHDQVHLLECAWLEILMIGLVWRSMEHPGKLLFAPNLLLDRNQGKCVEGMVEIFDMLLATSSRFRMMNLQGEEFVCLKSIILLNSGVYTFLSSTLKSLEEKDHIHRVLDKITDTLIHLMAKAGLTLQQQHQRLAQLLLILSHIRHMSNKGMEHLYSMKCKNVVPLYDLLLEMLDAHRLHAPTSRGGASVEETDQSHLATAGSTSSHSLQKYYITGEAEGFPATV
# Rattus norvegicus [2] = assay: Reduction in uterine wet weight in ethynyl estradiol-stimulated CD-IGS rat at 1 mg/kg, po dosed daily for 3 days by gavage followed 15 mins later by 0.1 mg/kg, po ethynyl estradiol and measured 24 hrs after last dose by immature rat uterine wet weight assay; format: functional
# In short: (§1)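 Female immature CD-IGS rats, 21 days old on arrival; oral gavage of vehicle or compound daily for 3 days, ethynyl estradiol 0.1 mg/kg orally 15 min after each dose. Day 4, 24 h post-dose, plasma taken, then uterus removed and weighed. Reduction = 100 x (VehicleEE – Cpd)/(VehicleEE – Vehicle).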
# [3] = AUC in mouse at 10 mg/kg, po; format: ADME, organism-based; conditions: in vivo
# In short: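 Mouse or rat PK: single intravenous dose 3 mg/kg or oral dose 10 mg/kg, vehicle PEG400/PVP/Tween 80/0.5% CMC in water (9:0.5:0.5:90).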
# Rattus norvegicus [4] = assay: In-vivo agonist activity at ERalpha in CD-IGS rat assessed as increase in uterine wet weight at 10 mg/kg, po dosed daily for 3 days by gavage and measured 24 hrs after last dose by immature rat uterine wet weight assay; format: functional, organism-based
# In short: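 Immature CD-IGS rats given compound orally for 3 days without ethynyl estradiol (agonist mode); on day 4, 24 h after dosing, uterus removed and weighed; wet weight normalized to total body weight.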
# Rattus norvegicus [5] = assay: Reduction in uterine wet weight in ethynyl estradiol-stimulated CD-IGS rat at 10 mg/kg, po dosed daily for 3 days by gavage followed 15 mins later by 0.1 mg/kg, po ethynyl estradiol and measured 24 hrs after last dose by immature rat uterine wet weight assay; format: functional; in short: as §1
# [6] = Clearance in Sprague-Dawley rat at 1 mg/kg, iv; format: ADME, organism-based; conditions: in vivo
# [7] = Oral bioavailability in Sprague-Dawley rat at 2 mg/kg; format: ADME, organism-based; conditions: in vivo
# Estrogen receptor [8] = molecular target: T1, Estrogen receptor; assay: Binding affinity to ERalpha (unknown origin)
Structure (SMILES),IC50 (MCF7) [nM],IC50 (Estrogen receptor [1]) [nM],other results
CC1=C(c2cccc(O)c2)C(c2ccc(OCCN3CCCCCC3)cc2)Oc2ccc(O)cc21 (stereo not given),0.2,0.2,
CC1=C(c2cccc(O)c2)C(c2ccc(OCCN3CCCC3)cc2)Oc2ccc(O)cc21 (stereo not given),0.3,0.4,
CC1=C(c2cccc(O)c2)C(c2ccc(OCCN3CC(C)C3)cc2)Oc2ccc(O)cc21 (stereo not given),,,IC50 (Estrogen receptor [1]; mcf7): 0.3 nM
Oc1ccc([C@H]2Sc3ccc(O)cc3O[C@H]2c2ccc(OCCN3CCCCC3)cc2)cc1,,,clearance [6]: 154 mL/min/kg; bioavailability [7]: 0%
Oc1ccc([C@H]2Sc3cc(O)ccc3O[C@H]2c2ccc(OCCN3CCCCC3)cc2)cc1,,,clearance [6]: 5 mL/min/kg; bioavailability [7]: 31%
CC1=C(c2ccc(C#N)cc2)C(c2ccc(OC[C@H](C)N3CC[C@@H](C)C3)cc2)Oc2ccc(O)cc21 (stereo not given in full),10,,IC50 (Estrogen receptor [1]; mcf7): 1.5 nM; AUC [3]: 2000 ng·h/mL
CC1=C(c2cccc(O)c2)C(c2ccc(OCCN3CCCCC3)cc2)Oc2ccc(O)cc21 (stereo not given),0.2,0.2,
CC1=C(c2cccc(O)c2)C(c2ccc(OCCN3CCC3)cc2)Oc2ccc(O)cc21 (stereo not given),0.2,0.3,

# Further lines, with some results ahead:
IC50 (MCF7) [nM],IC50 (Estrogen receptor [1]) [nM],Structure (SMILES),other results
2.6,0.7,CC1=C(c2cccc(C#N)c2)C(c2ccc(OC[C@H](C)N3CC[C@@H](C)C3)cc2)Oc2ccc(O)cc21 (stereo not given in full),
0.1,0.1,CC1=C(c2ccc(O)cc2)C(c2ccc(OC[C@H](C)N3CC[C@@H](C)C3)cc2)Oc2ccc(O)cc21 (stereo not given in full),inhibition (INH) (Rattus norvegicus [2]): 113%; AUC [3]: 460 ng·h/mL
0.3,0.2,CC1=C(c2cccc(O)c2)C(c2ccc(OC[C@H](C)N3CC[C@@H](C)C3)cc2)Oc2cc(O)ccc21 (stereo not given in full),AUC [3]: 50 ng·h/mL
0.2,0.3,CC1=C(c2cccc(O)c2)C(c2ccc(OC[C@@H](C)N3CCCC3)cc2)Oc2ccc(O)cc21 (stereo not given in full),Activity (Rattus norvegicus [4]): Active; inhibition (INH) (Rattus norvegicus [5]): 84%
27,5.7,CC1=C(c2ccc(S(C)(=O)=O)cc2)C(c2ccc(OC[C@H](C)N3CC[C@@H](C)C3)cc2)Oc2ccc(O)cc21 (stereo not given in full),
59,9.7,CC1=C(c2cccc(O)c2)[C@@H](c2ccc(OC[C@H](C)N3CC[C@@H](C)C3)cc2)Oc2ccc(O)cc21,IC50 (Estrogen receptor [8]): 136 nM
0.1,0.9,CC1=C(c2cccc(O)c2)C(c2ccc(OC[C@H](C)N3CCC3)cc2)Oc2ccc(O)cc21 (stereo not given in full),
0.2,0.2,CC1=C(c2cccc(O)c2)C(c2ccc(OCCN3CCC(C)CC3)cc2)Oc2ccc(O)cc21 (stereo not given),
0.2,0.2,CC1=C(c2cccc(O)c2)C(c2ccc(OC[C@H](C)N3CC[C@H](C)C3)cc2)Oc2ccc(O)cc21 (stereo not given in full),
